The values that follow come from BindingDB's records for doi:10.1021/jm9811256 (Academy of Sciences of The Czech Republic, 1999).

Structures are written as SMILES.

A short description of assay [1]: Inhibitory activity against herpes simplex virus type 1 (HSV-1) thymidine kinase (TK) VMW 1837 strain.
Assay [2] is described as follows: Inhibitory activity against varicella zoster virus thymidine kinase (VZV TK-) 07/1 strain.
A short description of assay [3]: Inhibitory activity against varicella zoster virus thymidine kinase (VZV TK+) OKA strain.
The nature of assay [4]: Inhibition of herpes simplex virus type 1 thymidine kinase (HSV-1 TK-) B2006 strain.
A short description of assay [5]: Inhibitory activity against varicella zoster virus thymidine kinase (VZV TK+) YS strain.
Assay [6] has as its target T1, Thymidine kinase (Human herpesvirus 3, UniProt Q6QCL9).
T1 sequence (Q6QCL9 whole entry): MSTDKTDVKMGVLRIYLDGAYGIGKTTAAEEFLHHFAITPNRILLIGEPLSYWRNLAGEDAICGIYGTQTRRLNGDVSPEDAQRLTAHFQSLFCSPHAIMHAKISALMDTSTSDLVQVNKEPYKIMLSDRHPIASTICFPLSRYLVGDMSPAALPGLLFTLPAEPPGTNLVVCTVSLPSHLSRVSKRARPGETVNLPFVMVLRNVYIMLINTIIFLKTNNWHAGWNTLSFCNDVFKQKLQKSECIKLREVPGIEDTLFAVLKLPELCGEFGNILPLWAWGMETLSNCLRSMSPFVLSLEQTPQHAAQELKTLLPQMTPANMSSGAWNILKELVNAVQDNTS
Description: Inhibitory activity against varicella zoster virus thymidine kinase (VZV TK+) YS strain. Summed up: (§1)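 HEL cell cultures were grown to confluence and infected with 100 CCID50 of VZV. After a 1 h adsorption period, unbound virus was removed and compound was added at serial concentrations (400, 200, 100, ... μg/mL). Cytopathic effect was read when untreated virus controls reached full cytopathicity.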

The nature of assay [7]: Inhibition of varicella zoster virus thymidine kinase (VZV TK+) YS/R strain.
Assay [8] has as its target T1, Thymidine kinase. Description: Inhibitory activity against varicella zoster virus thymidine kinase (VZV TK+) OKA strain. Summed up:
as §1

In general, EC50 refers to the concentration needed to bring the measured effect to its halfway point. On to `CC(C)OP(=O)(COCCn1cnc2c(N)ncnc21)OC(C)C`, for which the EC50 in assay [1] is greater than 1110 µM; in assay [2], 55.9 µM; in assay [3], 19.5 µM; in assay [4], greater than 1110 µM; in assay [5], 111 µM.

As for `CC(C)OP(=O)(O)COCCn1cnc2c(N)nc(N)nc21`, the concentration for a half-maximal effect (EC50) in assay [1] is greater than 1210 µM; in assay [2], greater than 151 µM; in assay [3] it was 96.8 µM; in assay [4], greater than 1210 µM; in assay [5], greater than 151 µM.

Turning to `Nc1cc2c(ncn2CCOCP(=O)(O)O)c(O)n1`, the EC50 was determined as 6.93 µM in assay [1]; 3.22 µM in assay [2]; 5.55 µM at Thymidine kinase [6]; 2.56 µM in assay [3]; 1.76 µM in assay [7]; 24.2 µM in assay [4].

With `Nc1nc(S)c2c(ncn2CCOCP(=O)(O)O)n1`, the EC50 in assay [1] is 65.5 µM; in assay [2], 65.5 µM; in assay [3], 121 µM; in assay [4] it was greater than 327 µM; in assay [5] it was 98.2 µM.

`CC(C)CCCCCOP(=O)(COCCn1cnc2c(O)nc(N)nc21)OCCCCCC(C)C`: the EC50 in assay [1] is greater than 155 µM; in assay [2], 35 µM; in assay [4], greater than 155 µM; on Thymidine kinase [8] it was 21.4 µM; in assay [5], 8.17 µM.

For the compound `CC(C)CCCCCOP(=O)(COCCn1cnc2nc(N)nc(Cl)c21)OCCCCCC(C)C`, the concentration for a half-maximal effect (EC50) was greater than 30 µM in assay [1]; greater than 9.39 µM in assay [2]; greater than 9.39 µM in assay [3]; greater than 30 µM in assay [4]; greater than 9.39 µM in assay [5].

As for `CC(C)CCCCCOP(=O)(O)COCCn1cnc2c(O)nc(N)nc21`, the concentration for a half-maximal effect (EC50) in assay [1] came out at 597 µM; in assay [2], 87.1 µM; in assay [3], 3.98 µM; in assay [4] it was 597 µM; in assay [5] it was 32.3 µM.
